# Laboratory results from ChEMBL document CHEMBL2331552, “Identification of RO4597014, a Glucokinase Activator Studied in the Clinic for the Treatment of Type 2 Diabetes” (ACS Med Chem Lett, 2013).
# Experiments:
# Mus musculus [1] = assay: Antidiabetic activity in C57Bl/6J mouse assessed as change in blood glucose level at 50 mg/kg, po after 4 hrs relative to vehicle-treated control; format: functional
# Procedure, shortened: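 C57Bl/6J mice, 2 months old, n = 6 per group, fasted 2 h, received 50 mg/kg orally or vehicle. Blood was sampled at 2, 4, 6 and 8 h after dosing. The recorded value is % blood glucose change versus vehicle at 4 h.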
# [2] = target: T1, Hexokinase-4 (Homo sapiens) (UniProt P35557); assay: Activation of glucokinase (unknown origin) using glucose as substrate assessed as stimulation concentration required to achieve 150% activity relative to control
# T1 sequence (whole entry): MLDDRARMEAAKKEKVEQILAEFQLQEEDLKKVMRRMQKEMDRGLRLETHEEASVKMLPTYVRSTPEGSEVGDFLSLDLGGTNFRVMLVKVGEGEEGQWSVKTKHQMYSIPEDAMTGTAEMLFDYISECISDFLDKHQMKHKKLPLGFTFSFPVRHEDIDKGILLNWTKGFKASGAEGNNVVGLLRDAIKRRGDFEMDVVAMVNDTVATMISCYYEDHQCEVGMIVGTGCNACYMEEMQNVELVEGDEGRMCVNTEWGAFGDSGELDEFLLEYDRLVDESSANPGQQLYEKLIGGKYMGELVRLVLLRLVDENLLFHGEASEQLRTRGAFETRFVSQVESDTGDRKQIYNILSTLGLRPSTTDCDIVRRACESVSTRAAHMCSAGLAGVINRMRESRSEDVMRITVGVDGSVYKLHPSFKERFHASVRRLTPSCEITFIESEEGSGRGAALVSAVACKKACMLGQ
# Procedure, shortened: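 Read-out is the compound concentration giving GK activity 150% of control (SC1.5). Values are means of at least three independent assays. Assay CV averaged 15%.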
# hERG (KCNH2) = hERG (KCNH2) (Homo sapiens, UniProt Q12809); assay: Inhibition of human ERG channel at 10 uM by patch clamp method
# [3] = AUC (0 to infinity) in dog at 30 mg/kg, po; format: ADME, organism-based, Canis lupus familiaris; design: time infinity, dose 30 mg/kg, route oral; conditions: plasma
# [4] = Oral bioavailability in C57Bl/6J mouse at 30 mg/kg; format: ADME, organism-based; conditions: in vivo
# Mus musculus [5] = assay: Antidiabetic activity in diet induced obese C57Bl/6J mouse assessed as reduction in blood glucose level at 30 mg/kg, po after 2 to 4 hrs; format: functional; design: scale not given: the % may be the effect or the level left
# Procedure, shortened: (§1)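 Diet-induced obese C57Bl/6J mice were used: 6 months old, on high-fat diet for 4 months, n = 9 per dose. Oral doses were 7.5, 15 and 30 mg/kg. Basal blood glucose lowering was read at 2 and 4 h post-dose.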
# [6] = Fraction unbound in human plasma; format: ADME, cell-free
# [7] = AUC (0 to infinity) in C57Bl/6J mouse at 30 mg/kg, po; format: ADME, organism-based; design: time infinity, dose 30 mg/kg, route oral; conditions: plasma
# [8] = Tmax in dog at 30 mg/kg, po; format: ADME, organism-based, Canis lupus familiaris; design: dose 30 mg/kg, route oral; conditions: in vivo
# [9] = Volume of distribution at steady state in C57Bl/6J mouse at 10 mg/kg, iv; format: ADME, organism-based; design: dose 10 mg/kg, route intravenous; conditions: in vivo, read-out: Vdss
# [10] = Inhibition of cytochrome P450 (unknown origin); format: ADME, Homo sapiens
# Procedure, shortened: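 IC50 was measured against 7 CYP isoforms.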
# [11] = Metabolic stability in human hepatocytes after 3 hrs by LC-MS/MS analysis; format: ADME, cell-based, Hepatocyte; conditions: read-out: Stability
# [12] = Dissociation constant, pKa of the compound; format: physicochemical
# [13] = Cmax in dog at 30 mg/kg, po; format: ADME, organism-based, Canis lupus familiaris; design: dose 30 mg/kg, route oral; conditions: in vivo
# [14] = target: T1, Hexokinase-4 (Homo sapiens); assay: Activation of human recombinant glucokinase using glucose as substrate
# Procedure, shortened: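 Recombinant human GK was run across a range of glucose concentrations with varied activator levels. Vmax and the glucose SC0.5 (concentration reaching half Vmax) were derived.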
# [15] = target: Voltage-gated inwardly rectifying potassium channel KCNH2 (Homo sapiens, UniProt Q12809); assay: Inhibition of human ERG channel
# Procedure, shortened: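 hERG potassium channel current was measured by patch clamp at varied concentrations. IC50 was taken from the concentration-dependent inhibition.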
# [16] = Cmax in C57Bl/6J mouse at 30 mg/kg, po; format: ADME, organism-based; design: dose 30 mg/kg, route oral; conditions: in vivo
# [17] = Tmax in C57Bl/6J mouse at 30 mg/kg, po; format: ADME, organism-based; design: dose 30 mg/kg, route oral; conditions: in vivo
# [18] = Clearance in C57Bl/6J mouse at 10 mg/kg, iv; format: ADME, organism-based; design: dose 10 mg/kg, route intravenous; conditions: in vivo
# Mus musculus [19] = assay: Antidiabetic activity in po dosed diet induced obese C57Bl/6J mouse assessed as reduction in blood glucose level after 2 to 4 hrs; format: functional; procedure, shortened: as §1
# [20] = Clearance in dog at 10 mg/kg, iv; format: ADME, organism-based, Canis lupus familiaris; design: dose 10 mg/kg, route intravenous; conditions: in vivo
# Mus musculus [21] = assay: Antidiabetic activity in po dosed diet induced obese C57Bl/6J mouse assessed as lowering blood glucose level; format: functional, organism-based
# Procedure, shortened: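 Diet-induced obese C57Bl/6J mice were used: 6 months old, 4 months on high-fat diet, n = 9 per dose. Oral doses were 7.5, 15 and 30 mg/kg, with glucose followed at 2 and 4 h post-dose. The dose giving 25% glucose lowering (ED25) was reported.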
# [22] = Apparent permeability of the compound across human Caco2 cells; format: ADME, cell-based; conditions: Caco-2
# [23] = Volume of distribution at steady state in dog at 10 mg/kg, iv; format: ADME, organism-based, Canis lupus familiaris; design: dose 10 mg/kg, route intravenous; conditions: in vivo, read-out: Vdss
# [24] = Lipophilicity, log D of the compound at pH 7.4; format: physicochemical; conditions: buffer
# Mus musculus [25] = assay: Antidiabetic activity in diet induced obese C57Bl/6J mouse assessed as reduction in blood glucose level at 15 mg/kg, po after 2 to 4 hrs; format: functional; design: scale not given: the % may be the effect or the level left; procedure, shortened: as §1
# [26] = Oral bioavailability in dog at 30 mg/kg; format: ADME, organism-based, Canis lupus familiaris; conditions: in vivo
# [27] = Solubility of the compound at pH 7.4; format: physicochemical; conditions: buffer
# [28] = AUC (0 to infinity) in C57Bl/6J mouse at 10 mg/kg, iv; format: ADME, organism-based; design: time infinity, dose 10 mg/kg, route intravenous; conditions: plasma
# Liver microsomes = assay: Covalent binding to human liver microsomes after 30 mins in presence of NADPH per mg of protein; format: ADME, Microsome; conditions: 0.5 h
# Procedure, shortened: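 Covalent binding to human liver microsomes was measured with NADPH over 30 min. It is expressed per mg protein.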
# [29] = AUC (0 to infinity) in dog at 10 mg/kg, iv; format: ADME, organism-based, Canis lupus familiaris; design: time infinity, dose 10 mg/kg, route intravenous; conditions: plasma
# hERG (KCNH2), sequence (Q12809 whole entry): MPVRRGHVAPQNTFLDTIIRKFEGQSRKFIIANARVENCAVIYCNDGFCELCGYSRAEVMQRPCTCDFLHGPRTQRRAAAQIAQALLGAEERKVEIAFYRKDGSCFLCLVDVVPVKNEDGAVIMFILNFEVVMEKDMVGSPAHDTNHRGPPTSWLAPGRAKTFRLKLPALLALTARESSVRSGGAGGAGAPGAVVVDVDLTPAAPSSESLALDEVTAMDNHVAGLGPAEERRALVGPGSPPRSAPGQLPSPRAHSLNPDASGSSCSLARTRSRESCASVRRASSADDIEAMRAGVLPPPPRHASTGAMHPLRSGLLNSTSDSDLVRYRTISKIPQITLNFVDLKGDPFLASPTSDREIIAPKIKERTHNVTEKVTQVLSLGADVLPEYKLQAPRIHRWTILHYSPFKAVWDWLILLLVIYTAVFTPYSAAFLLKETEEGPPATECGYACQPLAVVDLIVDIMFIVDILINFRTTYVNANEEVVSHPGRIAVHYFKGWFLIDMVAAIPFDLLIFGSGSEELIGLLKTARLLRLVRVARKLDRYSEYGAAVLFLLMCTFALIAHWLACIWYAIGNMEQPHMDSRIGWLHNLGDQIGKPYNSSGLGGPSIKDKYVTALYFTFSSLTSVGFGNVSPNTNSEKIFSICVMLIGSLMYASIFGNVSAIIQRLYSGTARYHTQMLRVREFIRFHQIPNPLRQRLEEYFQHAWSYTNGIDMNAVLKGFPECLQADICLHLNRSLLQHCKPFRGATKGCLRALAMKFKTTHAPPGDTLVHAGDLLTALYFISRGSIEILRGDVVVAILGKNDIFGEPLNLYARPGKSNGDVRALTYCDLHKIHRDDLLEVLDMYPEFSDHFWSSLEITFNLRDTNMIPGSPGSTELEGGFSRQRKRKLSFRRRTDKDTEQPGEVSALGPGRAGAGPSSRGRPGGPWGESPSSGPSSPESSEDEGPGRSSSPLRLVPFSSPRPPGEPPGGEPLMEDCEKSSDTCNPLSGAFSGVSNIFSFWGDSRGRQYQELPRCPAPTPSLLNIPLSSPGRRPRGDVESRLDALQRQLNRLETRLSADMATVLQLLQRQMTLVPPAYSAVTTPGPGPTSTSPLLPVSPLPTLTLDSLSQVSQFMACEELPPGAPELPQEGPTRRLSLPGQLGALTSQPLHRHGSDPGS
# Voltage-gated inwardly rectifying potassium channel KCNH2, sequence (Q12809 whole entry): as above
smiles,measurement,setting,value
CS(=O)(=O)c1ccc([C@@H](CC2CCCC2)C(=O)Nc2cnc(C#CC3(O)CCOCC3)cn2)cc1Cl,Activity,Mus musculus [1],-45%
same,Activity,[2],0.075 µM
CS(=O)(=O)c1ccc([C@@H](CC2CCCC2)C(=O)Nc2cnc(OC[C@@H](O)CO)cn2)cc1Cl,Activity,Mus musculus [1],-29%
same,Activity,[2],0.3 µM
CS(=O)(=O)c1ccc([C@@H](CC2CCCC2)C(=O)Nc2cnc([C@@H](O)CO)cn2)cc1Cl,inhibition at 10 µM,hERG (KCNH2),21%
same,Activity,Mus musculus [1],-35%
same,Activity,[2],1.1 µM
CS(=O)(=O)c1ccc([C@@H](CC2CCCC2)C(=O)Nc2cnc(C(=O)NO)cn2)cc1Cl,inhibition at 10 µM,hERG (KCNH2),37%
same,Activity,Mus musculus [1],-14%
same,Activity,[2],0.41 µM
C[S+]([O-])c1cnc(NC(=O)[C@H](CC2CCCC2)c2ccc(S(C)(=O)=O)c(Cl)c2)cn1 (stereo not given in full),inhibition at 10 µM,hERG (KCNH2),27%
same,Activity,Mus musculus [1],-26%
same,Activity,[2],0.4 µM
CS(=O)(=O)Cc1cnc(NC(=O)[C@H](CC2CCCC2)c2ccc(S(C)(=O)=O)c(Cl)c2)cn1,Activity,Mus musculus [1],-39%
same,Activity,[2],0.26 µM
CS(=O)(=O)c1ccc([C@@H](CC2CCCC2)C(=O)Nc2cnc(OC[C@H](O)CO)cn2)cc1Cl,Activity,Mus musculus [1],-38%
same,Activity,[2],0.19 µM
CS(=O)(=O)c1ccc([C@@H](CC2CCCC2)C(=O)Nc2cnc([C@H](O)CO)cn2)cc1Cl,AUC(0-inf),[3],54500 ng·h/mL
same,bioavailability,[4],50.3%
same,Activity,Mus musculus [5],45%
same,fraction unbound,[6],0.1
same,AUC(0-inf),[7],12100 ng·h/mL
same,Tmax,[8],7.3 h
same,Vd,[9],1.44 L/kg
same,IC50,[10],> 30 µM
same,remaining at 3 h,[11],95%
same,pKa,[12],11.4
same,inhibition at 10 µM,hERG (KCNH2),22%
same,Cmax,[13],3790 ng/mL
same,Activity,[14],Dose-dependent effect
same,IC50,[15],70 µM
same,Cmax,[16],1310 ng/mL
same,Tmax,[17],4 h
same,clearance,[18],20.8 mL/min/kg
same,ED25,Mus musculus [19],10 mg/kg
same,clearance,[20],8 mL/min/kg
same,Activity,Mus musculus [21],Dose-dependent effect
same,Papp,[22],3.36 ×10⁻⁶ cm/s
same,Vd,[23],1.69 L/kg
same,logD,[24],2.7
same,Activity,Mus musculus [25],32%
same,bioavailability,[26],84%
same,solubility,[27],170 µg/mL
same,Activity,Mus musculus [1],-44%
same,AUC(0-inf),[28],8010 ng·h/mL
same,Activity,Liver microsomes,33 pmol
same,Activity,[2],0.26 µM
same,AUC(0-inf),[29],21600 ng·h/mL
C/C(=N/O)c1cnc(NC(=O)[C@H](CC2CCCC2)c2ccc(S(C)(=O)=O)c(Cl)c2)cn1,inhibition at 10 µM,hERG (KCNH2),73%
same,Activity,Mus musculus [1],-43%
same,Activity,[2],0.059 µM
CC(C)(O)C#Cc1cnc(NC(=O)[C@H](CC2CCCC2)c2ccc(S(C)(=O)=O)c(Cl)c2)cn1,Activity,Mus musculus [1],-48%
same,Activity,[2],0.056 µM
CS(=O)(=O)c1ccc(C(CC2CCOCC2)C(=O)Nc2cnccn2)cc1Cl (stereo not given),inhibition at 10 µM,hERG (KCNH2),8.1%
same,Activity,Mus musculus [1],-5.6%
same,Activity,[2],1.4 µM
COc1cc(C(CC2CCCC2)C(=O)Nc2cnccn2)ccc1S(C)(=O)=O (stereo not given),inhibition at 10 µM,hERG (KCNH2),36%
same,Activity,[2],1.9 µM
CS(=O)(=O)c1ccc([C@@H](CC2CCCC2)C(=O)Nc2cnc(CCC3(O)CCOCC3)cn2)cc1Cl,inhibition at 10 µM,hERG (KCNH2),40%
same,Activity,Mus musculus [1],-43%
same,Activity,[2],0.13 µM
CS(=O)(=O)c1ccc([C@@H](CC2CCCC2)C(=O)Nc2cnc(C#CCO)cn2)cc1Cl,inhibition at 10 µM,hERG (KCNH2),46%
same,Activity,Mus musculus [1],-46%
same,Activity,[2],0.022 µM
CC(C)(O)[C@@H](O)c1cnc(NC(=O)[C@H](CC2CCCC2)c2ccc(S(C)(=O)=O)c(Cl)c2)cn1,Activity,Mus musculus [1],-44%
same,Activity,[2],0.31 µM
CS(=O)(=O)c1ccc(C(CC2CCOC2)C(=O)Nc2cnccn2)cc1Cl (stereo not given),Activity,[2],3.6 µM
CS(=O)(=O)c1ccc([C@@H](CC2CCCC2)C(=O)Nc2cnccn2)cc1Cl,Activity,Mus musculus [1],-53%
same,Activity,[2],0.11 µM
CS(=O)(=O)c1ccc([C@@H](CC2CCCC2)C(=O)Nc2cnc(/C(N)=N\O)cn2)cc1Cl,inhibition at 10 µM,hERG (KCNH2),50%
same,Activity,Mus musculus [1],-53%
same,Activity,[2],0.037 µM
CN(C)CC#Cc1cnc(NC(=O)[C@H](CC2CCCC2)c2ccc(S(C)(=O)=O)c(Cl)c2)cn1,inhibition at 10 µM,hERG (KCNH2),86%
same,Activity,Mus musculus [1],-46%
same,Activity,[2],0.11 µM
COCC#Cc1cnc(NC(=O)[C@H](CC2CCCC2)c2ccc(S(C)(=O)=O)c(Cl)c2)cn1,inhibition at 10 µM,hERG (KCNH2),53%
same,Activity,Mus musculus [1],-49%
same,Activity,[2],0.14 µM
CSc1cnc(NC(=O)[C@H](CC2CCCC2)c2ccc(S(C)(=O)=O)c(Cl)c2)cn1,Activity,Mus musculus [1],-26%
same,Activity,[2],0.054 µM
